Publication PMC6824728 (International journal of pharmaceutics, 2019)
pIC50: −log10 of the molar value.

Columns and labels:
[1] = test system: M-Wnt cells; test: In vitro cytotoxicity, MTT assay; assay type: cell-based, murine; settings: 24 h of incubation
Method in brief: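 M-Wnt cells were grown in RPMI 1640 plus 1% Glutamax and seeded at 1,000 cells/well. After overnight attachment at 37°C, 5% CO2, they were treated for 24 h with graded concentrations of free compound (DMSO stock diluted in medium) or SLN formulation (dispersed in medium). Drug-free SLN, DMSO and medium controls were included. Survival was read by MTT.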

[2] = test system: B16-F10 cells; test: In vitro cytotoxicity, MTT assay; assay type: cell-based, murine; settings: 48 h of incubation
Method in brief: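 B16-F10 cells were grown in DMEM and seeded at 4,000 cells/well. After overnight attachment at 37°C, 5% CO2, they were exposed for 48 h to graded concentrations of free compound (DMSO stock diluted in medium) or SLN formulation (dispersed in medium). Drug-free SLNs, DMSO and medium served as controls. Survival was read by MTT.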

[3] = test system: B16-F10 tumor; test: Antitumor activity in mice with pre-established B16-F10 tumors; assay type: in vivo; settings: B16-F10 s.c. tumors, i.v. 50 mg/kg DHA-dFdC on days 7, 10, 13, 16
[4] = test system: B16-F10 tumors; test: Histology; assay type: in vivo, C57BL/6 mice; settings: tumors collected day 17; i.v. 50 mg/kg DHA-dFdC x 4
Method in brief: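 Female C57BL/6 mice (18–20 g, 6–8 weeks) received 5 × 10^5 B16-F10 cells s.c. in the right flank on day 0. They were randomized on day 7 and dosed i.v. every 3 days ×4 at 50 mg/kg. Free compound was given in Tween 80/ethanol/5% mannitol vehicle; SLNs were dispersed in 5% mannitol. Tumors were harvested day 17, formalin-fixed, embedded and H&E stained.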

[5] = ref Naguib et al., 2016; cited from earlier work
[6] = Tween 80-ethanol-water solution, room temperature; ref Naguib et al., 2016; cited from earlier work
[7] = 20°C; ref Kim and Hsieh, 2001; Wu and Hopkins, 1999; cited from earlier work

| Compound | pIC50 [1] | pIC50 [2] | Tumor growth delay [3] | Tumor histology (H&E) [4] | Intrinsic solubility in water [5] | Half-life of DHA-dFdC in solution [6] | Critical micelle concentration [7] |
| --- | --- | --- | --- | --- | --- | --- | --- |
| CC/C=C\C/C=C\C/C=C\C/C=C\C/C=C\C/C=C\CCC(=O)Nc1ccn([C@@H]2O[C@H](CO)[C@@H](O)C2(F)F)c(=O)n1 [DHA-dFdC, 4-(N)-docosahexaenoyl 2′, 2′-difluorodeoxycytidine] | 5.67 | 5.74 | 4 days | vascular collapse and necrotic areas | ~ 25 μg/mL | ~ 14 h | – |
| Tween 20 | – | – | – | – | – | – | ~ 1 % (w/v) |
